Values after ≈ are worked out from the molar mass of the structure shown.
Key:
Staphylococcus aureus [1] = assay: In vitro minimum inhibitory concentration against Methicillin-resistant Staphylococcus aureus upon incubation at 37 degree C for 16 to 24 hr by dissolving in DMSO (1%); type: functional
Summary of the method: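 Broth microdilution (modified NCCLS M7-A4). Staphylococci grown to log phase in Luria broth, seeded at (3-7) × 10⁵ CFU/mL. Compounds 2-fold diluted from DMSO stocks, 20 to 1.25 µg/mL, final 1% DMSO, in duplicate. Incubated 37 °C, 16-24 h, with shaking. OD600 read.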

Staphylococcus aureus [2] = assay: Serum effect on MIC against Staphylococcus aureus (Smith) as ratio of MIC value in presence and absence of 50% fetal calf serum; type: functional
Summary of the method: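 Broth microdilution MIC was repeated with 50% fetal calf serum added to the growth medium (LB for S. aureus, brain-heart infusion broth for E. faecalis). The inoculum was (3-7) × 10^5 CFU/mL in 1% DMSO, incubated at 37 °C for 16-24 h, and read by OD600. The serum effect is the MIC with serum relative to the MIC without serum.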

Enterococcus faecium [3] = assay: In vitro minimum inhibitory concentration against Vancomycin resistant Enterococci faecium upon incubation at 37 degree C for 16 to 24 hr by dissolving in DMSO (1%); type: functional
Summary of the method: (§1)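 Broth microdilution (modified NCCLS M7-A4). Enterococci grown to log phase in brain-heart infusion broth, seeded at (3-7) × 10⁵ CFU/mL. Compounds 2-fold diluted from DMSO stocks, 20 to 1.25 µg/mL, final 1% DMSO, in duplicate. Incubated 37 °C, 16-24 h, with shaking. OD600 read.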

Enterococcus faecalis = assay: In vitro minimum inhibitory concentration against Enterococcus faecalis upon incubation at 37 degree C for 16 to 24 hr by dissolving in DMSO (1%); type: functional
Summary of the method: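 Log-phase E. faecalis was grown in brain-heart infusion broth and seeded at (3-7) × 10^5 CFU/mL. Duplicate 2-fold dilutions ran from 20 to 1.25 µg/mL, final 1% DMSO. After 16-24 h at 37 °C with shaking, OD600 was read.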

Staphylococcus aureus [4] = assay: In vitro minimum inhibitory concentration against Staphylococcus aureus (Smith) upon incubation at 37 degree C for 16 to 24 hr by dissolving in DMSO (1%); type: functional
Staphylococcus aureus [5] = assay: In vitro minimum inhibitory concentration against Staphylococcus aureus upon incubation at 37 degree C for 16 to 24 hr by dissolving in DMSO (1%); type: functional
Enterococcus faecium [6] = assay: In vitro minimum inhibitory concentration against Enterococcus fecium upon incubation at 37 degree C for 16 to 24 hr by dissolving in DMSO (1%); type: functional; summary of the method: as §1
Bacillus subtilis = assay: In vitro minimum inhibitory concentration against Bacillus subtilis upon incubation at 37 degree C for 16 to 24 h; type: functional
[7] = molecular target: DNA polymerase III PolC-type (Bacillus subtilis (strain 168), UniProt P13267); assay: Inhibitory concentration against Bacillus subtilis DNA polymerase IIIC using [3H]dTMP 250 pM (30 degree C for 10 min)
Sequence of DNA polymerase III PolC-type (P13267 whole entry, the tested form may be a part): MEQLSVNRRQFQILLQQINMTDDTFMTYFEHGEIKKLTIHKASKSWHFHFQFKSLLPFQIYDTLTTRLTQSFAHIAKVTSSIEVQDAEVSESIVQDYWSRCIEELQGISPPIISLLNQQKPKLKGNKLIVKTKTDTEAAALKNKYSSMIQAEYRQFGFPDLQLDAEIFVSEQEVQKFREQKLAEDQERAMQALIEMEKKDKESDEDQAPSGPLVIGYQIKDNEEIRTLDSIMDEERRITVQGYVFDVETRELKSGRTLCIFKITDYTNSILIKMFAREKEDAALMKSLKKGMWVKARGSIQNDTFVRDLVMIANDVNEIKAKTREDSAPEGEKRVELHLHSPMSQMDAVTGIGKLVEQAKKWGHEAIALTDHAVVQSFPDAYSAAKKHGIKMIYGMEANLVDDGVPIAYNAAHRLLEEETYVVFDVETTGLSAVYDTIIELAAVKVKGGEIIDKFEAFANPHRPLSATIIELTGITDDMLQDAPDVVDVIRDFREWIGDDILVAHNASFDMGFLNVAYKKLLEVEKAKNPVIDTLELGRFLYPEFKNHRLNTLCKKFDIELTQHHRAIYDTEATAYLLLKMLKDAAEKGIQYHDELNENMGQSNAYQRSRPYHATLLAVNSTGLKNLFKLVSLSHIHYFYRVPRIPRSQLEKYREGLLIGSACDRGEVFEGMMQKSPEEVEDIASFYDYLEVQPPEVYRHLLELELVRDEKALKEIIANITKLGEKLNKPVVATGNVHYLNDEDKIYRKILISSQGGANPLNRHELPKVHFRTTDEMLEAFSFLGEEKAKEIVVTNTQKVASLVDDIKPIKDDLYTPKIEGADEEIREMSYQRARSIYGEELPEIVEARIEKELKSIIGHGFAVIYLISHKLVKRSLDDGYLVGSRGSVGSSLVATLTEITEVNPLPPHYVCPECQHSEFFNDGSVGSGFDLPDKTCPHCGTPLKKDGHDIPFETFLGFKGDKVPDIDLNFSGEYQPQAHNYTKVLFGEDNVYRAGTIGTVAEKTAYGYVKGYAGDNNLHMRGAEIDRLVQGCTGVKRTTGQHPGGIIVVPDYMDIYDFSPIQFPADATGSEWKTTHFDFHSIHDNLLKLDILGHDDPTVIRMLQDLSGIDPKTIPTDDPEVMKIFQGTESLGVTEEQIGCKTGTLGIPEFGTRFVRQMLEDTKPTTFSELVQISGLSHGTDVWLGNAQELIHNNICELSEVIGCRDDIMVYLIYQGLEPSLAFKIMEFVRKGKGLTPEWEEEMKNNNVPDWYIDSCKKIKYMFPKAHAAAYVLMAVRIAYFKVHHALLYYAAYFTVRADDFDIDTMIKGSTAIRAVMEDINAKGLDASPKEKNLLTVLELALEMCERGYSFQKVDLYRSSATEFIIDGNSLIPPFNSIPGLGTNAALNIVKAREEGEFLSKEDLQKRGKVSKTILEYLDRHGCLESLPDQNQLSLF
Summary of the method: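 Homogeneous recombinant B. subtilis pol IIIC, 0.025-0.06 units, acted on activated calf thymus DNA with Mg2+, DTT, glycerol, dATP, dCTP, dTTP and [3H]dTTP, without dGTP. Compounds were serially diluted from DMSO. Reactions ran 10 min at 30 °C, were stopped with TCA-pyrophosphate, and the filter-collected precipitate was scintillation counted. Apparent Ki was read directly from this truncated assay; average standard deviation ±44%.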

SMILES | MIC (Staphylococcus aureus [1]) [µg/mL] | MIC+/MIC- (Staphylococcus aureus [2]) | MIC (Enterococcus faecium [3]) [µg/mL] | MIC (Enterococcus faecalis) [µg/mL] | MIC (Staphylococcus aureus [4]) [µg/mL] | MIC (Staphylococcus aureus [5]) [µg/mL] | MIC (Enterococcus faecium [6]) [µg/mL] | MIC (Bacillus subtilis) [µg/mL] | Ki [7] [nM]
CCc1cc(Nc2cc(=O)n(CCCCNC(=O)C3CC3)c(=O)[nH]2)ccc1C | 20 (≈ 52 µM) | 14.9 | 5 (≈ 13 µM) | 5 (≈ 13 µM) | 5 (≈ 13 µM) | – | – | – | –
CCc1cc(Nc2cc(=O)n(CCCCCCO)c(=O)[nH]2)ccc1C | 5 (≈ 14.5 µM) | 8.7 | – | 2.5 (≈ 7.24 µM) | – | 5 (≈ 14.5 µM) | 5 (≈ 14.5 µM) | – | –
O=C(O)c1cn(C2CC2)c2cc(N3CCNCC3)c(F)cc2c1=O [CIPROFLOXACIN] | > 20 | – | 20 (≈ 60.4 µM) | – | 0.078 (≈ 0.235 µM) | 0.156 (≈ 0.471 µM) | 5 (≈ 15.1 µM) | 0.078 (≈ 0.235 µM) | –
CCc1cc(Nc2cc(=O)n(CCCCCN3CC=C(c4ccc(F)cc4)CC3)c(=O)[nH]2)ccc1C | 7.5 (≈ 15.3 µM) | – | 5 (≈ 10.2 µM) | 7.5 (≈ 15.3 µM) | 7.5 (≈ 15.3 µM) | 10 (≈ 20.4 µM) | 7.5 (≈ 15.3 µM) | – | –
CCc1cc(Nc2cc(=O)n(CCCCOC(C)=O)c(=O)[nH]2)ccc1C | 5 (≈ 13.9 µM) | – | 5 (≈ 13.9 µM) | 5 (≈ 13.9 µM) | – | – | 5 (≈ 13.9 µM) | – | –
CCc1cc(Nc2cc(=O)n(CCCOC(C)=O)c(=O)[nH]2)ccc1C | 5 (≈ 14.5 µM) | – | 3.75 (≈ 10.9 µM) | 5 (≈ 14.5 µM) | 2.5 (≈ 7.24 µM) | 3.75 (≈ 10.9 µM) | 5 (≈ 14.5 µM) | 0.625 (≈ 1.81 µM) | 120
CCc1cc(Nc2cc(=O)n(CCCCCOC(C)=O)c(=O)[nH]2)ccc1C | 2.5 (≈ 6.69 µM) | – | 3.75 (≈ 10 µM) | 5 (≈ 13.4 µM) | 7.5 (≈ 20.1 µM) | 5 (≈ 13.4 µM) | 3.75 (≈ 10 µM) | 0.625 (≈ 1.67 µM) | 68
CCc1cc(Nc2cc(=O)n(CCCC(C)=O)c(=O)[nH]2)ccc1C | 5 (≈ 15.2 µM) | – | 2.5 (≈ 7.59 µM) | 5 (≈ 15.2 µM) | 2.5 (≈ 7.59 µM) | – | 5 (≈ 15.2 µM) | – | –
CCc1cc(Nc2cc(=O)n(CCCCNS(=O)(=O)c3cccs3)c(=O)[nH]2)ccc1C | – | 13.7 | 5 (≈ 10.8 µM) | 5 (≈ 10.8 µM) | – | > 20 | 2.5 (≈ 5.4 µM) | – | –
CCc1cc(Nc2cc(=O)n(CCCC(O)CO)c(=O)[nH]2)ccc1C (configuration not stated) | > 20 | – | 10 (≈ 28.8 µM) | 20 (≈ 57.6 µM) | 20 (≈ 57.6 µM) | – | 20 (≈ 57.6 µM) | – | –
CCOC(=O)CCCCn1c(=O)cc(Nc2ccc(C)c(CC)c2)[nH]c1=O | > 20 | >12.2 | 2.5 (≈ 6.69 µM) | 5 (≈ 13.4 µM) | – | – | < 1.25 | – | –
CCc1cc(Nc2cc(=O)n(CCCCN)c(=O)[nH]2)ccc1C.Cl | > 20 | – | – | > 20 | 10 | 20 | > 20 | 20 | –
CCc1cc(Nc2cc(=O)n(CCCCCN3CCc4c([nH]c5ccc(OC)cc45)C3)c(=O)[nH]2)ccc1C | 10 (≈ 19.4 µM) | – | 5 (≈ 9.7 µM) | > 20 | 10 (≈ 19.4 µM) | – | 20 (≈ 38.8 µM) | – | –
CCc1cc(Nc2cc(=O)n(CC#CCO)c(=O)[nH]2)ccc1C | 10 (≈ 31.9 µM) | – | 10 (≈ 31.9 µM) | 10 (≈ 31.9 µM) | – | 10 (≈ 31.9 µM) | 10 (≈ 31.9 µM) | – | –
CCc1cc(Nc2cc(=O)n(CCN3CCN(C(=O)c4ccccc4)CC3)c(=O)[nH]2)ccc1C | 10 (≈ 21.7 µM) | – | 5 (≈ 10.8 µM) | 10 (≈ 21.7 µM) | 10 (≈ 21.7 µM) | – | 5 (≈ 10.8 µM) | – | –
CCc1cc(Nc2cc(=O)n(C/C=C/CO)c(=O)[nH]2)ccc1C | 5 (≈ 15.9 µM) | 4.8 | 2.5 (≈ 7.93 µM) | 5 (≈ 15.9 µM) | 5 (≈ 15.9 µM) | 10 (≈ 31.7 µM) | 2.5 (≈ 7.93 µM) | 1.25 (≈ 3.96 µM) | –
CCc1cc(Nc2cc(=O)n(CCCCN(CCO)CCO)c(=O)[nH]2)ccc1C | – | – | – | > 20 | > 20 | > 20 | > 20 | > 20 | 21
CCc1cc(Nc2cc(=O)n(CC(C)=O)c(=O)[nH]2)ccc1C | 10 (≈ 33.2 µM) | – | 20 (≈ 66.4 µM) | 20 (≈ 66.4 µM) | 10 (≈ 33.2 µM) | – | 10 (≈ 33.2 µM) | – | –
CCc1cc(Nc2cc(=O)n(CCCCNCCO)c(=O)[nH]2)ccc1C | – | – | – | > 20 | > 20 | > 20 | > 20 | > 20 | 28
CCc1cc(Nc2cc(=O)n(CCCCCCCCO)c(=O)[nH]2)ccc1C | – | 21.3 | 2.5 (≈ 6.69 µM) | – | – | – | 2.5 (≈ 6.69 µM) | – | –
CCc1cc(Nc2cc(=O)n(CCCCOC)c(=O)[nH]2)ccc1C | 5 (≈ 15.1 µM) | 7.4 | 2.5 (≈ 7.54 µM) | 5 (≈ 15.1 µM) | 5 (≈ 15.1 µM) | 5 (≈ 15.1 µM) | 2.5 (≈ 7.54 µM) | < 1.25 | –
CCc1cc(Nc2cc(=O)n(CCCCOC(=O)N3CCOCC3)c(=O)[nH]2)ccc1C | 10 (≈ 23.2 µM) | – | 5 (≈ 11.6 µM) | 5 (≈ 11.6 µM) | 5 (≈ 11.6 µM) | – | 5 (≈ 11.6 µM) | – | –
CCc1cc(Nc2cc(=O)n(CCCCNC(=O)CCl)c(=O)[nH]2)ccc1C | 10 (≈ 25.5 µM) | – | 5 (≈ 12.7 µM) | 5 (≈ 12.7 µM) | 5 (≈ 12.7 µM) | – | 10 (≈ 25.5 µM) | – | –
CCc1cc(Nc2cc(=O)n(CCCCCCCCCCO)c(=O)[nH]2)ccc1C | – | – | – | > 20 | > 20 | > 20 | > 20 | < 1.25 | 51
CCc1cc(Nc2cc(=O)n(CCO)c(=O)[nH]2)ccc1C | 10 (≈ 34.6 µM) | – | 5 (≈ 17.3 µM) | 10 (≈ 34.6 µM) | 5 (≈ 17.3 µM) | 5 (≈ 17.3 µM) | 5 (≈ 17.3 µM) | < 1.25 | –
CCc1cc(Nc2cc(=O)n(CCCCC#N)c(=O)[nH]2)ccc1C | 5 (≈ 15.3 µM) | 6 | 5 (≈ 15.3 µM) | 2.5 (≈ 7.66 µM) | – | 5 (≈ 15.3 µM) | 5 (≈ 15.3 µM) | – | –
CCc1cc(Nc2cc(=O)n(CCOCCOCCO)c(=O)[nH]2)ccc1C | > 20 | – | 5 (≈ 13.2 µM) | 10 (≈ 26.5 µM) | 10 (≈ 26.5 µM) | – | 10 (≈ 26.5 µM) | – | –
CCc1cc(Nc2cc(=O)n(CCCC(=O)O)c(=O)[nH]2)ccc1C | > 20 | – | 20 (≈ 60.4 µM) | > 20 | – | 20 (≈ 60.4 µM) | 20 (≈ 60.4 µM) | – | –
CCOC(=O)CCCn1c(=O)cc(Nc2ccc(C)c(CC)c2)[nH]c1=O | 5 (≈ 13.9 µM) | 10 | 5 (≈ 13.9 µM) | 5 (≈ 13.9 µM) | – | – | – | – | –
